Data set [1] can be described thus: Chemical stability in aqueous buffer containing 5% DMSO and 5% tween 80 at pH 6.8 assessed as compound recovery in anoxic conditions after 6 hrs by UPLC analysis. The data set is classed as physicochemical. The following applies: read-out: Stability. In a few lines:
(§1)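 Stability at 37 °C in aqueous buffer with 5% DMSO and 5% Tween 80 at pH 1.2, 6.8 or 7.4; percent recovery by HPLC/UPLC on BEH C18 column, water+0.1% TFA/acetonitrile gradient from 40% to 95% acetonitrile over 8 min, room temperature.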

Data set [2] deals with NCI-H460. In words: Antiproliferative activity against human NCI-H460 cells incubated for 24 hrs drug exposure measured after 48 hrs of recovery by sulforhodamine B assay. Type of data set: functional, cell-based.
The nature of data set [3]: Chemical stability in aqueous buffer containing 5% DMSO and 5% tween 80 at pH 1.2 assessed as compound recovery in anoxic conditions after 12 hrs by UPLC analysis. The data set is classed as physicochemical. As to conditions: pH 1.2, 12 h. In a few lines:
as §1

The subject of data set [4] is NCI-H460. In words: Antitumor activity against human NCI-H460 cells xenografted in nude CD1 mouse assessed as tumor volume inhibition at 18 mg/kg, iv administered qd 3 times per week for 2 weeks relative to control. As to conditions: NCI-H460, 336 h, read-out: TGI. Type of data set: functional. In a few lines: (§2)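 CD1 nude mice given s.c. right-flank NCI-H460 (3 × 10⁶) or A431 (5 × 10⁶) cells from culture on day 0; eight mice per group. Dosing began day 3 at ~50 mm³ tumors; vehicle 10% DMSO, 9% HPBCD, 14.4% PEG1000 in water. Diameters taken biweekly by caliper; mice weighed daily, maximum BWL% reported; Mann–Whitney versus vehicle.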
In general terms: In xenograft studies the graft and the host belong to different species.

The nature of data set [5]: Chemical stability in aqueous buffer containing 5% DMSO and 5% tween 80 at pH 6.8 assessed as compound recovery in anoxic conditions after 24 hrs by UPLC analysis. As to conditions: read-out: Stability. Type of data set: physicochemical. In a few lines: as §1
The nature of data set [6]: Chemical stability in aqueous buffer containing 5% DMSO and 5% tween 80 at pH 7.4 assessed as compound recovery in anoxic conditions after 6 hrs by UPLC analysis. Type of data set: physicochemical. As to conditions: read-out: Stability. In outline:
as §1

Data set [7] concerns A-431. In words: Antiproliferative activity against human A431 cells incubated for 24 hrs drug exposure measured after 48 hrs of recovery by sulforhodamine B assay. The data set is classed as functional, cell-based.
In data set [8] the test system is Mus musculus. Nature of the data set: Toxicity in nude CD1 mouse xenografted with human A431 cells assessed as body weight loss at 37 mg/kg, iv administered qd 3 times per week for 2 weeks. As to conditions: in vivo, 336 h. Set-up: dose 37 mg/kg, route intravenous. Type of data set: organism-based, A-431. In a few lines:
as §2

In data set [9] the test system is Mus musculus. In words: Toxicity in nude CD1 mouse xenografted with human NCI-H460 NSCLC cells assessed as body weight loss at 18 mg/kg, iv administered qd 3 times per week for 2 weeks. Type of data set: organism-based. Set-up: dose 18 mg/kg, route intravenous. As to conditions: in vivo, 336 h. In outline:
as §2

The nature of data set [10]: Solubility in water. The following applies: buffer. Type of data set: physicochemical.
A short description of data set [11]: Toxicity in iv dosed nude CD1 mouse xenografted with human A431 cells assessed as mortality administered qd 3 times per week for 2 weeks. Type of data set: organism-based, A-431. The following applies: in vivo.
The test system of data set [12] is A-431. In words: Antitumor activity against human A431 cells xenografted in nude CD1 mouse assessed as tumor volume inhibition at 37 mg/kg, iv administered qd 3 times per week for 2 weeks relative to control. Type of data set: functional. The following applies: A-431, 336 h, read-out: TGI. In a few lines:
as §2

A short description of data set [13]: Chemical stability in aqueous buffer containing 5% DMSO and 5% tween 80 at pH 1.2 assessed as compound recovery in anoxic conditions after 3 hrs by UPLC analysis. The data set is classed as physicochemical. As to conditions: read-out: Stability. In outline:
as §1

Data set [14] is described as follows: Chemical stability in aqueous buffer containing 5% DMSO and 5% tween 80 at pH 7.4 assessed as compound recovery in anoxic conditions after 24 hrs by UPLC analysis. As to conditions: read-out: Stability. Type of data set: physicochemical. In outline:
as §1

In data set [15] the test system is A-431. In words: Antitumor activity against human A431 cells xenografted in nude CD1 mouse assessed as tumor volume inhibition at 10 mg/kg, iv administered qd 3 times per week for 2 weeks relative to control. The data set is classed as functional. The following applies: A-431, 336 h, read-out: TGI. In a few lines: as §2
Data set [16] has as its system Mus musculus. In words: Toxicity in nude CD1 mouse xenografted with human A431 cells assessed as body weight loss at 10 mg/kg, iv administered qd 3 times per week for 2 weeks. The data set is classed as organism-based, A-431. Set-up: dose 10 mg/kg, route intravenous. As to conditions: in vivo, 336 h. In outline: as §2
In data set [17] the test system is A-431. In words: Antitumor activity against human A431 cells xenografted in nude CD1 mouse assessed as tumor volume inhibition at 35 mg/kg, po administered qd 3 times per week for 2 weeks relative to control. The data set is classed as functional. As to conditions: A-431, 336 h, read-out: TGI. In a few lines:
(§3)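 A431 epidermoid carcinoma cells (5 × 10⁶) from in vitro culture were injected s.c. into the right flank of CD1 nude mice on day 0, with 8 mice per group. Dosing began on day 3, at tumors of about 50 mm³, on a qdx3/wx2w schedule. Vehicle was 10% DMSO, 9% HPBCD and 14.4% PEG1000 in water. Tumor diameters were measured twice weekly by caliper, and TVI% was taken versus the vehicle group (Mann–Whitney).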

For data set [18], the system named is Mus musculus. In words: Toxicity in nude CD1 mouse xenografted with human A431 cells assessed as body weight loss at 35 mg/kg, ip administered qd 3 times per week for 2 weeks. The data set is classed as organism-based, A-431. Set-up: dose 35 mg/kg, route intraperitoneal. The following applies: in vivo, 336 h. In a few lines:
(§4)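 CD1 nude mice bore s.c. A431 xenografts (5 × 10⁶ cells, right flank, 8 mice per group). Dosing started on day 3 on a qdx3/wx2w schedule, in vehicle of 10% DMSO, 9% HPBCD and 14.4% PEG1000 in water. Mice were weighed daily, and BWL% = 100 − (mean body weight day x / mean body weight day 1 × 100), with day 1 the first treatment day. The maximum BWL is reported.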

For data set [19], the system named is Mus musculus. Nature of the data set: Toxicity in nude CD1 mouse xenografted with human A431 cells assessed as body weight loss at 35 mg/kg, po administered qd 3 times per week for 2 weeks. Type of data set: organism-based, A-431. Set-up: dose 35 mg/kg, route oral. As to conditions: in vivo, 336 h. In a few lines: as §4
Data set [20] deals with A-431. In words: Antitumor activity against human A431 cells xenografted in nude CD1 mouse assessed as tumor volume inhibition at 35 mg/kg, ip administered qd 3 times per week for 2 weeks relative to control. The following applies: A-431, ip, 336 h, route intraperitoneal, read-out: TGI. The data set is classed as functional. In a few lines: as §3

The structures appear in SMILES notation.

For orientation: IC50 means the concentration needed to halve the response being measured. High values mean weaker potency in that assay, low ones greater potency in that assay. With `O=C(O)/C=C/c1ccc(-c2ccc(OC(=O)CCCN3CCOCC3)c(C34CC5CC(CC(C5)C3)C4)c2)cc1`, the remaining at 6 h in data set [1] and in data set [6] was 99% throughout. The figures for the IC50 in the data set on NCI-H460 [2] and in the data set on A-431 [7] were 220 nM and 340 nM, respectively. In [3], the Stability result is recorded as “Stable”. Moreover, the inhibition in vivo at 18 mg/kg in the data set with NCI-H460 [4] was 37%. In addition, the remaining at 24 h in data set [5] is 90%; in data set [14], 88%. Moreover, the Activity is 18% with Mus musculus [8], 10% with Mus musculus [9] and 0% with Mus musculus [16]. Moreover, the solubility entry in [10] is “Insoluble”. The MTD at 336 h in [11] was found to be 18 mg/kg. In the data set with A-431 [12], the inhibition in vivo at 37 mg/kg stood at 59%. Also, the remaining at 3 h in [13] was over 99%. In the data set with A-431 [15], the inhibition in vivo at 10 mg/kg stood at 34%.

`Cl.NCCCCNC(=O)Oc1ccc(-c2ccc(/C=C/C(=O)O)cc2)cc1C12CC3CC(CC(C3)C1)C2`: the IC50 was 2600 nM with NCI-H460 [2] and 3400 nM in the data set on A-431 [7]. Moreover, the Stability entry in [3] is given as “Stable”. Further, the inhibition in vivo at 35 mg/kg in the data set with A-431 [17] stood at 0%; in the data set with A-431 [20] it was 1%. For the same compound, the remaining at 24 h in data set [5] and in [14] was over 99% throughout. In addition, the Activity in the data set with Mus musculus [18] is on record as 6%; in the data set with Mus musculus [19] it was 3%. The solubility result in data set [10] is listed as “Insoluble”. Further, the remaining at 3 h in data set [13] is over 99%.

The values are drawn from ChEMBL document CHEMBL1955854, “New retinoid derivatives as back-ups of Adarotene” (Bioorg Med Chem, 2012).
